Source: ChEMBL document CHEMBL4680121, “Development of (4-methoxyphenyl)-1H-tetrazol-5-amine regioisomers as a new class of selective antitubercular agents” (Eur J Med Chem, 2020)

Key:
Mycobacterium avium = experiment: Antimycobacterial activity against Mycobacterium avium assessed as inhibition of microbial growth incubated for 1 week by MABA method; type: functional; settings: 168 h, time 1 weeks
Method in brief: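 Microplate Alamar Blue assay in Middlebrook 7H9 broth with 10% OADC. Inoculum from fresh LJ culture was adjusted to McFarland 1 and diluted 1:20. DMSO stocks were two-fold serially diluted to final 0.125–512 µg/ml, with growth and sterile controls. Plates ran 1 week at 37 °C, then Alamar blue was added for 24 h. MIC is the lowest concentration preventing the blue-to-pink change.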

[1] = system: Mycobacterium scrofulaceum; experiment: Antibacterial activity against Mycobacterium scrofulaceum assessed as inhibition of microbial growth incubated for 1 week by MABA method; type: functional; settings: 168 h, time 1 weeks
Method in brief: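 Microplate Alamar Blue assay using two-fold serial microdilution in Middlebrook 7H9 broth with 10% OADC, compounds 0.125–512 µg/ml from DMSO stocks. Inoculum came from fresh LJ culture, was adjusted to McFarland 1 and diluted 1:20. Plates were incubated 1 week at 37 °C, Alamar blue was added and plates were re-incubated 24 h. MIC was the lowest concentration preventing the blue-to-pink change. Each plate carried growth and sterile controls.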

[2] = system: Mycobacterium tuberculosis; experiment: Antitubercular activity against Mycobacterium tuberculosis H37Rv ATCC 25618 assessed as fractional inhibitory concentration index incubated for 14 days in presence of 1/2 x MIC isoniazid by MABA method; type: functional; settings: time 14 day
Method in brief: (§1)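 Interaction analysis in Middlebrook 7H9 with 10% OADC. Combination MICs came from mixing the derivative (1 to 1/32 MIC) with the reference drug at 1/2 MIC, and the reverse, after 14 days at 37 °C with McFarland 1 inoculum. FICI was calculated from the combination MIC values and the MICs alone.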

[3] = system: Mycobacterium tuberculosis; experiment: Antitubercular activity against Mycobacterium tuberculosis Spec.192 assessed as fractional inhibitory concentration index in presence of 1/2 x MIC streptomycin incubated for 14 days by MABA method; type: functional; settings: time 14 day; method in brief: as §1
[4] = system: Staphylococcus epidermidis; experiment: Antibacterial activity against Staphylococcus epidermidis ATCC 35984/RP62A assessed as bacterial growth inhibition measured after 18 hrs by two-fold serial microdilution method; type: functional
Method in brief: (§2)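 Two-fold serial broth microdilution in MH II medium following modified CLSI procedures. Compounds were dissolved in DMSO and diluted in medium to at most 1% solvent, tested from 0.03125 to 512 μg/ml. Final inoculum 10^6 CFU/ml. MIC was taken as the lowest concentration with no visible growth after 18 h at 35 °C.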

Staphylococcus aureus [5] = experiment: Antibacterial activity against Staphylococcus aureus ATCC 6538 assessed as bacterial growth inhibition measured after 18 hrs by two-fold serial microdilution method; type: functional; method in brief: as §2
Staphylococcus aureus [6] = experiment: Antibacterial activity against Staphylococcus aureus NCTC 4163 assessed as bacterial growth inhibition measured after 18 hrs by two-fold serial microdilution method; type: functional; method in brief: as §2
[7] = Cytotoxicity against human HTB-140 cells assessed as LDH release at 100 uM incubated for 72 hrs by LDH assay; type: cell-based; settings: htb-140, 72 h
Method in brief: (§3)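 LDH release measured with a kit after 72 h exposure to 100 μM compound. Cells were seeded at 1×10^4 per well in DMEM or EMEM with 2% FBS. Absorbance was read at 490 nm. Release (%) = (A sample − A low control)/(A high control − A low control) × 100, with the Triton X-100 (1%) control taken as 100% release. Values are mean ± SD of three independent experiments run in triplicate.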

HaCaT [8] = experiment: Cytotoxicity against human HaCaT cells assessed as LDH release at 100 uM incubated for 72 hrs by LDH assay; type: cell-based; method in brief: as §3
[9] = system: Mycobacterium tuberculosis; experiment: Antitubercular activity against Mycobacterium tuberculosis H37Rv ATCC 25618 assessed as reduction in bacterial growth incubated for 14 days in presence of 1/2 x MIC rifampicin by MABA method; type: functional; settings: H37Rv ATCC 25618, 336 h, time 14 day
Method in brief: (§4)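 Checkerboard-type combination in Middlebrook 7H9 with 10% OADC. The test derivative at 1 to 1/32 of its MIC alone was mixed with the reference drug fixed at 1/2 its MIC. 4 ml samples were inoculated with McFarland 1 suspension and incubated 14 days at 37 °C. MIC is the lowest derivative concentration in combination that inhibited growth in liquid medium.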

[10] = system: Mycobacterium tuberculosis; experiment: Antitubercular activity against Mycobacterium tuberculosis H37Rv ATCC 25618 assessed as streptomycin MIC incubated for 14 days in presence of streptomycin by MABA method; type: functional; settings: H37Rv ATCC 25618, 336 h, time 14 day
Method in brief: (§5)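 In Middlebrook 7H9 with 10% OADC, the reference drug (INH, RMP, SM or EMB) at 1 to 1/32 of its MIC alone was mixed with the test derivative fixed at 1/2 its MIC. 4 ml samples were inoculated with McFarland 1 suspension and incubated 14 days at 37 °C. MIC is the lowest drug concentration in combination that inhibited growth.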

[11] = system: Mycobacterium tuberculosis; experiment: Antitubercular activity against Mycobacterium tuberculosis H37Rv ATCC 25618 assessed as ethambutol MIC incubated for 14 days in presence of ethambutol by MABA method; type: functional; settings: H37Rv ATCC 25618, 336 h, time 14 day; method in brief: as §5
[12] = system: Mycobacterium tuberculosis; experiment: Antitubercular activity against Mycobacterium tuberculosis Spec.192 assessed as reduction in bacterial growth incubated for 14 days in presence of 1/2 x MIC rifampicin by MABA method; type: functional; settings: Mycobacterium tuberculosis, 192, 336 h; time 14 day; method in brief: as §4
[13] = system: Mycobacterium tuberculosis; experiment: Antitubercular activity against Mycobacterium tuberculosis Spec.192 assessed as reduction in bacterial growth incubated for 14 days in presence of 1/2 x MIC isoniazid by MABA method; type: functional; settings: Mycobacterium tuberculosis, 192, 336 h; time 14 day; method in brief: as §4
[14] = system: Mycobacterium tuberculosis; experiment: Antitubercular activity against Mycobacterium tuberculosis Spec.192 assessed as reduction in bacterial growth incubated for 14 days in presence of 1/2 x MIC streptomycin by MABA method; type: functional; settings: Mycobacterium tuberculosis, 192, 336 h; time 14 day; method in brief: as §4
[15] = system: Mycobacterium tuberculosis; experiment: Antitubercular activity against Mycobacterium tuberculosis Spec.192 assessed as ethambutol MIC incubated for 14 days in presence of ethambutol by MABA method; type: functional; settings: Mycobacterium tuberculosis, 192, 336 h; time 14 day; method in brief: as §5
HaCaT [16] = experiment: Cytotoxicity against human HaCaT cells assessed as reduction in cell viability at 100 uM measured after 72 hrs by MTT assay; type: cell-based
Method in brief: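 MTT viability assay on cells grown in DMEM with 10% heat-inactivated FBS, penicillin/streptomycin and 20 mM HEPES at 37 °C/5% CO2. Cells were seeded at 1×10^4 per well and allowed to adhere for 24 h, then the medium was refreshed. Compounds were added at 20–140 μM for 72 h at 37 °C, followed by MTT (0.5 mg/mL in serum-free medium) for 4 h. Untreated cells served as control. IC50 is the concentration giving 50% growth inhibition versus control.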

[17] = system: Mycobacterium tuberculosis; experiment: Potentiation of streptomycin-induced antimycobacterial activity against Mycobacterium tuberculosis H37Rv ATCC 25618 assessed as fold decrease in streptomycin MIC at 1/2X MIC incubated for 14 days in presence of streptomycin by MABA method; type: functional; settings: time 14 day
Method in brief: (§6)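 Combination assay in Middlebrook 7H9 broth with 10% OADC. The reference drug (INH, RMP, SM or EMB) was varied from 1 to 1/32 of its MIC, and the test derivative was fixed at 1/2 its own MIC. Single-agent MICs were determined first by MABA. Inoculum was 1 McFarland, with 14 days of incubation at 37 °C. The endpoint was the lowest reference-drug concentration that inhibited growth.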

[18] = system: Mycobacterium tuberculosis; experiment: Potentiation of streptomycin-induced antimycobacterial activity against Mycobacterium tuberculosis Spec.192 assessed as fold decrease in streptomycin MIC at 1/2X MIC incubated for 14 days in presence of streptomycin by MABA method; type: functional; settings: time 14 day; method in brief: as §6

Compound	MIC (Mycobacterium avium)	MIC [1]	fractional inhibitory concentration index (FICI) [2]	fractional inhibitory concentration index (FICI) [3]	MIC [4]	MIC (Staphylococcus aureus [5])	MIC (Staphylococcus aureus [6])	Activity [7]	Activity (HaCaT [8])	MIC [9]	MIC [10]	MIC [11]	MIC [12]	MIC [13]	MIC [14]	MIC [15]	Activity (HaCaT [16])	fold change (FC) [17]	fold change (FC) [18]
COc1ccc(-n2nnnc2Nc2cccc(Br)c2)cc1	256 µg/mL	512 µg/mL	4.125	0.5	> 256 µg/mL	> 256 µg/mL	> 256 µg/mL	< 17%	4.88%	0.5 µg/mL	0.25 µg/mL	1 µg/mL	0.5 µg/mL	0.25 µg/mL	0.5 µg/mL	1 µg/mL	Non-Toxic	2	2
COc1ccc(-n2nnnc2Nc2ccc(Br)cc2)cc1	512 µg/mL	512 µg/mL	4.125	0.375	> 256 µg/mL	> 256 µg/mL	> 256 µg/mL	Non-Toxic	7.25%	0.5 µg/mL	0.25 µg/mL	1 µg/mL	0.5 µg/mL	0.25 µg/mL	0.25 µg/mL	1 µg/mL	Non-Toxic	4	4
